# ChEMBL document CHEMBL1158067, “Phenolic glycosides with antioxidant activity from the stem bark of Populus davidiana” (J Nat Prod, 2006)
# Assay: ABTS radical scavenging activity assessed as Trolox equivalent antioxidant capacity index
# Type: physicochemical
# How it was run: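 ABTS radical cation generated from 7 mM ABTS in water plus potassium persulfate (final 2.45 mM), held in the dark at room temperature for 16 h, then diluted with water to A734 0.700 ± 0.020. Diluted radical mixed with compound or Trolox standard in MeOH (final 0–20 µM), kept at ambient temperature. A734 read exactly 6 min after mixing, solvent blanks included. Compounds were dosed to give 10–80% inhibition. Percent absorbance decrease was plotted against concentration and referenced to Trolox.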
row,SMILES,Activity
1,O=C(O)/C=C/c1ccc(O)c(O)c1 [CAFFEIC ACID],1.98
2,O=C(O[C@H]1[C@H](Oc2ccccc2COC(=O)C2(O)C=CCCC2=O)O[C@H](CO)[C@@H](O)[C@@H]1O)c1ccccc1 (some centres not stated) [TREMULACIN],0.12
3,O=C(OCc1cc(O)ccc1O[C@@H]1O[C@H](CO)[C@@H](O)[C@H](O)[C@H]1O)c1ccccc1 [SALIREPOSIDE],1.01
4,O=C(/C=C/c1ccc(O)cc1)O[C@@H]1O[C@H](CO)[C@@H](O)[C@H](O)[C@H]1O,0.78
5,O=C(/C=C/c1ccc(O)cc1)O[C@H]1[C@H](OC2CCCCC2O)O[C@H](CO)[C@@H](O)[C@@H]1O (some centres not stated) [GRANDIDENTATIN],1.27
6,Cc1cc(C(C)(C)C)c(O)c(C(C)(C)C)c1 [BUTYLATED HYDROXYTOLUENE],0.8
7,O=C(O[C@H]1[C@H](Oc2ccccc2CO)O[C@H](CO)[C@@H](O)[C@@H]1O)c1ccccc1 [TREMULDIN],0.24
8,COc1cc(/C=C/C(=O)OCc2ccccc2O[C@@H]2O[C@H](CO)[C@@H](O)[C@H](O)[C@H]2O)ccc1O [POPULOSIDE C],1.55
9,O=C(/C=C/c1ccc(O)cc1)OCc1cc(O)ccc1O[C@@H]1O[C@H](CO)[C@@H](O)[C@H](O)[C@H]1O [POPULOSIDE A],2.07
10,O=C(/C=C/c1ccc(O)cc1)OCc1ccccc1O[C@@H]1O[C@H](CO)[C@@H](O)[C@H](O)[C@H]1O [POPULOSIDE B],1.13
11,O=C(/C=C/c1ccc(O)c(O)c1)OCc1ccccc1O[C@@H]1O[C@H](CO)[C@@H](O)[C@H](O)[C@H]1O [POPULOSIDE],1.67
12,OCc1ccccc1O[C@@H]1O[C@H](CO)[C@@H](O)[C@H](O)[C@H]1O [SALICIN],0.21
